≈ marks a conversion by molar mass, not a printed value.
Experiments:
HSC-2 = assay: Cytotoxicity against human HSC2 cells after 24 hrs by MTT assay; format: functional, cell-based; settings: HSC-2, 24 h
Summary of the method: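 HSC-2 monolayers kept in DMEM with 10% heat-inactivated FBS at 37 °C, 5% CO2. Trypsinized cells plated, grown 24 h, PBS-washed, exposed 24 h with or without compound. After PBS wash, 0.2 mg/mL MTT in DMEM/10% FBS for 4 h; cells lysed in DMSO and absorbance taken as relative viable cell number. IC50 reported.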

HL-60 = assay: Cytotoxicity against human HL60 cells after 72 hrs by MTT assay; format: functional, cell-based; settings: HL-60, 72 h
Summary of the method: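 HL-60 leukemia cells seeded in 96-well plates, held 24 h at 37 °C in 5% CO2/air, then given sample in EtOH-H2O (1:1) to final 0.1-20 µg/mL; solvent alone for controls. Exposure 72 h, then MTT for 4 h at 37 °C; cells and formazan pelleted, formazan dissolved in DMSO, A550 read. Triplicate; IC50 = concentration cutting viable cell number by 50%.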

| SMILES | IC50 (HSC-2) [µg/mL] | IC50 (HL-60) [µg/mL] |
| --- | --- | --- |
| CC(C)CC[C@H](O)[C@@H](C)[C@H]1[C@@H](O[C@@H]2O[C@H](CO)[C@@H](O)[C@H](O)[C@H]2O)C[C@H]2[C@@H]3CC[C@H]4C[C@@H](O)C[C@@H](O[C@@H]5O[C@H](CO)[C@@H](O)[C@H](O)[C@H]5O)[C@]4(C)[C@H]3CC[C@]12C | > 100 | > 10 |
| CC(=O)OC[C@H]1O[C@@H](O[C@H]2C[C@H]3[C@@H]4CC[C@H]5C[C@@H](O)C[C@@H](O[C@@H]6O[C@@H](C)[C@H](O)[C@@H](O)[C@H]6O)[C@]5(C)[C@H]4CC[C@]3(C)[C@H]2[C@H](C)[C@@H](O)CCC(C)C)[C@H](O)[C@@H](O)[C@@H]1O | > 100 | 5.3 (≈ 6.73 µM) |
| C[C@@H]1O[C@@H](O[C@H]2[C@H](O[C@@H]3C[C@H](O)CC4=CC[C@H]5[C@@H]6C[C@@H]7O[C@]8(C[C@H](O)[C@@H](C)CO8)[C@@H](C)[C@@H]7[C@@]6(C)CC[C@@H]5[C@]43C)OC[C@H](O)[C@@H]2O)[C@H](O)[C@H](O)[C@H]1O | > 100 | 5.2 (≈ 7.17 µM) |
| C[C@@H]1CC[C@@]2(OC1)O[C@H]1C[C@H]3[C@@H]4CC[C@H]5C[C@@H](O)C[C@@H](O[C@@H]6O[C@H](CO)[C@@H](O)[C@H](O)[C@H]6O)[C@]5(C)[C@H]4CC[C@]3(C)[C@H]1[C@@H]2C | 34.6 (≈ 58.2 µM) | 1.6 (≈ 2.69 µM) |
| CC(C)CC[C@H](O)[C@@H](C)[C@H]1[C@@H](O[C@@H]2O[C@H](CO)[C@@H](O)[C@H](O)[C@H]2O)C[C@H]2[C@@H]3CC[C@H]4C[C@@H](O)C[C@@H](O[C@@H]5O[C@@H](C)[C@H](O)[C@@H](O)[C@H]5O)[C@]4(C)[C@H]3CC[C@]12C | > 100 | > 10 |
| COc1cc(C(=O)OC[C@H]2O[C@@H](O[C@@H]3C[C@H](O)C[C@@H]4CC[C@H]5[C@@H]6C[C@H](O[C@@H]7O[C@H](CO)[C@@H](O)[C@H](O)[C@H]7O)[C@H]([C@H](C)[C@@H](O)CC=C(C)C)[C@@]6(C)CC[C@@H]5[C@]43C)[C@H](O)[C@@H](O)[C@@H]2O)cc(OC)c1OC | > 100 | > 10 |
| C[C@@H]1CC[C@@]2(OC1)O[C@H]1C[C@H]3[C@@H]4CC=C5C[C@@H](O)C[C@@H](O[C@@H]6OC[C@H](O)[C@H](O)[C@H]6O[C@@H]6O[C@@H](C)[C@H](O)[C@@H](O)[C@H]6O)[C@]5(C)[C@H]4CC[C@]3(C)[C@H]1[C@@H]2C | 19.9 (≈ 28.1 µM) | 2.2 (≈ 3.1 µM) |
| CC(C)=CC[C@H](O)[C@@H](C)[C@H]1[C@@H](O[C@@H]2O[C@@H](C)[C@H](O)[C@@H](O)[C@H]2O)C[C@H]2[C@@H]3CC=C4C[C@@H](O)C[C@@H](O[C@@H]5O[C@@H](C)[C@H](O)[C@@H](O)[C@H]5O)[C@]4(C)[C@H]3CC[C@]12C | > 100 | 5.1 (≈ 7.04 µM) |
| CC(=O)OC[C@H]1O[C@@H](O[C@H]2C[C@H]3[C@@H]4CC[C@H]5C[C@@H](O)C[C@@H](O[C@@H]6O[C@@H](C)[C@H](O)[C@@H](O)[C@H]6O)[C@]5(C)[C@H]4CC[C@]3(C)[C@H]2[C@H](C)[C@@H](O)CCC(C)C)[C@H](O)[C@@H](O)[C@@H]1O[C@@H]1OC[C@](O)(CO)[C@H]1O | > 100 | > 10 |
| C[C@@H]1CC[C@@]2(OC1)O[C@H]1C[C@H]3[C@@H]4CC=C5C[C@@H](O)C[C@@H](O[C@@H]6OC[C@H](O)[C@H](O[C@@H]7OC[C@@H](O)[C@H](O)[C@H]7O)[C@H]6O[C@@H]6O[C@@H](C)[C@H](O)[C@@H](O)[C@H]6O)[C@]5(C)[C@H]4CC[C@]3(C)[C@H]1[C@@H]2C | 21.2 (≈ 25.2 µM) | 1.9 (≈ 2.26 µM) |
| CC(C)=CC[C@H](O)[C@@H](C)[C@H]1[C@@H](O[C@@H]2O[C@@H](C)[C@H](O)[C@@H](O)[C@H]2O)C[C@H]2[C@@H]3CC[C@H]4C[C@@H](O)C[C@@H](O[C@@H]5O[C@@H](C)[C@H](O)[C@@H](O)[C@H]5O)[C@]4(C)[C@H]3CC[C@]12C | > 100 | > 10 |
| COc1cc([C@@H]2c3cc4c(cc3[C@@H](O[C@@H]3O[C@@H]5CO[C@@H](C)O[C@H]5[C@H](O)[C@H]3O)[C@H]3COC(=O)[C@H]23)OCO4)cc(OC)c1O [ETOPOSIDE] | 24.4 (≈ 41.5 µM) | 0.23 (≈ 0.391 µM) |
| COc1cc(C(=O)OC[C@H]2O[C@@H](O[C@@H]3C[C@H](O)C[C@@H]4CC[C@H]5[C@@H]6C[C@H](O[C@@H]7O[C@H](CO)[C@@H](O)[C@H](O)[C@H]7O)[C@H]([C@H](C)[C@@H](O)CCC(C)C)[C@@]6(C)CC[C@@H]5[C@]43C)[C@H](O)[C@@H](O)[C@@H]2O)cc(OC)c1OC | > 100 | 5 (≈ 5.23 µM) |
| C[C@@H]1O[C@@H](O[C@H]2[C@H](O[C@@H]3C[C@H](O)CC4=CC[C@H]5[C@@H]6C[C@@H]7O[C@]8(C[C@H](O)[C@@H](C)CO8)[C@@H](C)[C@@H]7[C@@]6(C)CC[C@@H]5[C@]43C)OC[C@H](O)[C@@H]2O[C@@H]2OC[C@@H](O)[C@H](O)[C@H]2O)[C@H](O)[C@H](O)[C@H]1O | > 100 | > 10 |
| CC(C)CC[C@H](O)[C@@H](C)[C@H]1[C@@H](O[C@@H]2O[C@@H](C)[C@H](O)[C@@H](O)[C@H]2O)C[C@H]2[C@@H]3CC=C4C[C@@H](O)C[C@@H](O[C@@H]5O[C@@H](C)[C@H](O)[C@@H](O)[C@H]5O)[C@]4(C)[C@H]3CC[C@]12C | > 100 | > 10 |
